Sampled rows, rich in hits. Any-hit rate of the full collection: about 2.1%.
CRFR2-BP antag = antagonists of CRF-binding protein/CRF-R2 receptor complex; HEK293 CRF-R2/CRF-BP, CRF-induced calcium fluorescence; inhibition, % at 11.8 µM; actives 0.59% (n = 350,000);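 active = inhibition of the ligand-induced calcium signal above about 50% at the single tested concentration, limit read from the data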
MIN6 prolif = inducers of beta-cell replication in MIN6 cells | MIN6 cells proliferation, ATPlite luminescence, 48 h; cells starved in 0.2% serum; 100% = growth in 10% serum | proliferation, % at 10 µM | actives 0.29% (n = 330,000) | AID 2380;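 active = compounds whose signal lies at least 3.5 SD above the mean of all wells on their plate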
UCH37 inh = human UCH37 deubiquitinating enzyme inhibition. Q9Y5K5. inhibition, % (concentration not given with the values). actives 0.33% (n = 330,000). AID 588478. purified proteasome/UCH37, Ub-AMC cleavage fluorescence;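 active = mean inhibition over replicate wells above about 20%, limit read from the data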
Target sequence (Q9Y5K5 whole entry, looked up): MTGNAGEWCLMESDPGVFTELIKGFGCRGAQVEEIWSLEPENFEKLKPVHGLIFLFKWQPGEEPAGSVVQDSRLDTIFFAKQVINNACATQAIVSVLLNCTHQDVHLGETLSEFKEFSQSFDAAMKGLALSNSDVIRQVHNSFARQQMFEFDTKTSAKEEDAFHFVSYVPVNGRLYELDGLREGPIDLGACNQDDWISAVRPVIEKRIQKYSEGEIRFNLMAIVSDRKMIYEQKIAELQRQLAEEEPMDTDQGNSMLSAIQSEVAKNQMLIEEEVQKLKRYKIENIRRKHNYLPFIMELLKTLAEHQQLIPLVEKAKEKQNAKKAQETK
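Material: Human UCH37 enzyme supplied as purified proteasome complex | Schedule: 30 min compound-proteasome preincubation then 25 min substrate reaction, room temperature | Detection: AMC fluorescence from Ub-AMC cleavage, excitation 355 nm, emission 460 nm | Benchmarks: Wells without proteasome as full block, compound-free enzyme plus substrate as uninhibited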
hiPSC survival = enhancers of human iPSC single-cell survival; hiPSC single-cell survival, ATPlite luminescence; 100% = ROCK inhibitor wells, 0% = DMSO; survival enhancement, % at 20 µM; actives 0.044% (n = 360,000); AID 602274; in the data active = survival enhancement above about 18%;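 note: cells exposed to compounds for 16 hours before the ATP read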
CRFBP-R2 agonist = agonists of human CRF-binding protein/CRF-R2 receptor complex; HEK293 CRF-R2/CRF-BP, calcium dye fluorescence (FLIPR); percent of saturating CRF peptide response; activation, % at 13.2 µM; actives 0.46% (n = 350,000); AID 588473;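 active = activation of at least 50%, plus an integration ratio under a set limit after plate pattern correction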
Cardio protect = modulators protecting cardiomyocytes from myocardial damage; H9c2 cardiomyocytes, H2O2 injury protection, ATPLite, 2 h; protection from H2O2 cell death, % at 20 µM; actives 0.63% (n = 360,000); AID 588492;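 active = compounds giving at least 50% protection of heart cells from peroxide-induced death in the single-dose screen, raw or plate-pattern-corrected value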
A number is an active result; 0 = inactive; - = no result shown; ! = not active in a repeat.

SMILES | CRFR2-BP antag | MIN6 prolif | UCH37 inh | hiPSC survival | CRFBP-R2 agonist | Cardio protect
C/C(C=Nn1c(-c2ccncc2)n[nH]c1=S)=C\c1ccco1 | - | - | 0 | - | - | -
Cc1ccccc1OCC(=O)NN=Cc1cccc2cccnc12 | - | - | 0 | - | - | -
COc1ccc(CN(C(=O)c2ccc(C)cc2)C2CCS(=O)(=O)C2)cc1 (stereo unspecified) | 63.7 | 0 | 0 | 0 | 0 | 0
O=C(c1ccoc1)N1CCN(c2cc(-c3ccncc3)nc3cc(-c4cccc(Cl)c4)nn23)CC1 | 0 | - | - | 0 | 0 | 71
COc1ccc(/C=C/C(=O)NCCSCc2ccco2)cc1OC | 66 | 0 | 0 | 0 | 0 | 0
Cc1cc(F)ccc1S(=O)(=O)NCC1CC2CCC1C2 (stereo unspecified) | 0 | 0 | 0 | 0 | 87 | 0
O=C(NN=Cc1cn(-c2cccs2)nc1-c1ccccc1)c1ccccc1O | - | - | 0 | - | - | -
COc1cccc(NC(=O)CC(C)=NNC(=O)C2CCCCC2)c1 | - | - | 0 | - | - | -
COc1ccc(C2(C)NC(=O)N(CC(=O)Nc3cccnc3Cl)C2=O)cc1 (stereo unspecified) | 0 | 0 | - | 0 | 0 | 0
O=C(NN=Cc1ccc(Br)s1)c1c[nH]c2ccccc12 | - | - | 0 | - | - | -
COc1ccccc1NC(=O)C(C)OC(=O)Cc1n[nH]c(=O)c2ccccc12 (stereo unspecified) | 0 | 0 | 0 | 0 | 0 | 66
CCCC(=NNC(=O)C1CC1)c1ccccc1 | - | - | 0 | - | - | -
CC(=NNC(=O)c1cccnc1)c1cccc([N+](=O)[O-])c1 | - | - | 0 | - | - | -
Cc1nc(CNS(=O)(=O)c2ccc3ccccc3c2)cs1 | 64.7 | 0 | 0 | 0 | 0 | 0
CCCC(=O)Nc1cc(C)c2c(=O)oc3ccccc3c2n1 | 0 | 0 | 0 | 0 | 0 | 104
O=C(CCN1CCOCC1)N1CCc2c([nH]c3ccccc23)C1c1cccc(Cl)c1 (stereo unspecified) | 0 | 0 | 23 | 0 | 0 | 0
CCOC(=O)c1c(S(=O)(=O)NCC(=O)Nc2ccccc2)c(C)n(C)c1C | 0 | 0 | 0 | 0 | 0 | 0
COc1cc(C(=O)N/N=C/c2sc(N3CCOCC3)nc2-c2ccccc2)cc(OC)c1OC | 0 | 0 | - | 0 | 0 | 66
CCOc1ccc(N2CC(C(=O)NC(C)C)CC2=O)cc1 (stereo unspecified) | 0 | 0 | 0 | 0 | 0 | 0
CCC1(CC)NC(=O)N(CC(=O)OCC(=O)Nc2ccccc2[N+](=O)[O-])C1=O | 0 | 0 | 0 | 0 | 0 | 70
CCOC(=O)c1ccc(N=c2sc(C(=O)OC)cc(=O)n2CCCN2CCOCC2)cc1 | 57! | 0 | 0 | 0 | 0 | 0
O=c1[nH]c(SCCc2ccccc2)nc2c1CCC2 | - | - | - | 0 | - | 0
O=C(NN=Cc1ccccn1)c1cc(Br)ccc1O | - | - | 0 | - | - | -
COc1cc(C2C(C(=O)c3ccc(C)o3)=C(O)C(=O)N2c2cc(C)on2)cc(OC)c1OC (stereo unspecified) | 0 | 0 | 0 | 0 | 0 | 0
CCCc1nc(SCc2ccc(Cl)cc2Cl)n[nH]1 | 59 | 0 | 0 | 0 | 0 | 0
SMILES | CRFR2-BP antag | MIN6 prolif | UCH37 inh | hiPSC survival | CRFBP-R2 agonist | Cardio protect
CCCn1c(SCc2ccccc2)nc2c1c(=O)[nH]c(=O)n2C | 0 | 0 | 0 | 32.2 | 0 | 0
COc1cccc2cc(-c3nc(-c4cccs4)cs3)c(=O)oc12 | 0 | 0 | 0 | 0 | 0 | 87
O=Nc1c(O)n(Cc2ccc(Cl)cc2)c2ccccc12 | 0 | 0 | 0 | 0 | 0 | 0
CC(C)Oc1ccccc1C=Nn1nnnc1N | - | - | 0 | - | - | -
CCOC(=O)c1c(CC(C)C)csc1N=CC1C(=O)CCCC1=O | - | - | 0 | - | - | -
O=C(NC(=S)Nc1ccc(Cl)c(C(=O)O)c1)c1cccc(COc2ccccc2)c1 | 0 | 0 | 0 | 0 | 0 | 0
COc1cc(/C=C2\SC(=S)N(CCC(=O)Nc3cccc(O)c3)C2=O)cc(OC)c1OC | 0 | 0 | 0 | 0 | 0 | 67.1
CN(C)c1ccc(C(=O)Nc2nnc(-c3ccc(Cl)cc3)o2)cc1 | 0 | 0 | 0 | 0 | 0 | 53
CN(C)c1ccc(C=NN2CCN(c3ccccn3)CC2)cc1 | - | - | 0 | - | - | -
Cc1nc2nc(SCC(N)=O)[nH]c2cc1Br | 0 | 0 | 0 | 0 | 0 | 0
Cc1ccsc1C1C=C(c2cccc(Br)c2)Nc2ncnn21 (stereo unspecified) | 0 | 0 | 0 | 0 | 0 | 0
CC(=NNC(=O)CNC(=O)c1cccnc1)c1ccco1 | - | - | 0 | - | - | -
Cc1cc(C)cc(OCC(=O)NNC(=O)c2ccccn2)c1 | 0 | 0 | 0 | 0 | 0 | 78
COc1ccc(C2=Nn3c(nnc3-c3ccco3)SC2)cc1 | 68 | 0 | 0 | 0 | 0 | 0
CC(C)COC(=O)c1cc(-c2ccc(C=Nn3cnnc3)o2)ccc1Cl | - | - | 0 | - | - | -
COc1ccc(C=NNC(=O)c2ccc(Br)cc2)cc1Cn1cc(Cl)cn1 | - | - | 0 | - | - | -
O=C(NN=Cc1ccncc1)c1ccc(COc2cccc3cccnc23)cc1 | - | - | 0 | - | - | -
O=[N+]([O-])/C(C(Cl)=C(Cl)Cl)=C(/NC1CC1)Sc1ccccc1 | 55.5 | 0 | 0 | 0 | 0 | 0
COc1ccc(NC(=O)CCN2CCCCC2)cc1 | 0 | 0 | 0 | 0 | 0 | 0
Cc1cccc(C(=O)ON=Cc2c(Cl)n(C)c3ccccc23)c1 | - | - | 0 | - | - | -
CCCCn1c(-c2cccc(F)c2)nc2c1c(=O)[nH]c(=O)n2CC(C)C | 0 | 0 | 0 | 0 | 0 | 0
COc1ccc(C(=O)Nc2ccc3nc4n(c(=O)c3c2)CCCCC4)cc1OC | 62 | - | - | 0 | 0 | 0
O=C(N/N=C/c1ccc(O)c(O)c1)c1cc(-c2ccccc2)nc2ccccc12 | 0 | 0 | - | 0 | 0 | 61
O=C(Oc1ccccc1)c1cc(O)c(O)c(O)c1 | - | - | - | 0 | - | 74.8
CCOC(=O)CSc1nnc2n(C3CCCCC3)c(=O)c3c4c(sc3n12)CCCC4 | 0 | 0 | 0 | 0 | 0 | 0
SMILES | CRFR2-BP antag | MIN6 prolif | UCH37 inh | hiPSC survival | CRFBP-R2 agonist | Cardio protect
CN(C)CCCN1C(=O)c2cccc3c([N+](=O)[O-])ccc(c23)C1=O | 81 | - | 0 | 0 | 56 | 0
C=CCn1c(SCc2ccc(Cl)cc2)nc2c1c(=O)[nH]c(=O)n2C | 0 | 0 | 0 | 0 | 0 | 0
Cc1ccc(-c2nnc(SCC(=O)NN=Cc3cccs3)n2-c2ccc(C)cc2)cc1 | - | - | 0 | - | - | -
CCN(CC)c1ccc2cc(C(N)=O)c(=NNC(=O)c3ccncc3)oc2c1 | - | - | 21.7 | - | - | -
COc1ccccc1/C=C\C(=O)NCC(=O)N/N=C/c1ccc(O)cc1O | 0 | 0 | - | 0 | 0 | 52.5
COc1ccc(NC(=O)CSc2nnc(CNC(=O)c3ccco3)o2)c(OC)c1 | 0 | 0 | 0 | 0 | 0 | 0

Assay outcomes as filed in PubChem BioAssay.
